Where two headings read alike, the source gives them in different places. Ends that are not written are not given here. Peptide text beside a SMILES is read from it. * marks the point of attachment. Cbz = O=C(OCc1ccccc1)*
Legend:
αMβ2 = αMβ2 clustering on PMNs, fluorescence microscopy; assay type: cell-based, human; settings: 4 h, 37 °C; for effect on Plg-dependent αMβ2 clustering: Plg 1 μM + inhibitor, MβCD 5 mM, peptide 18 0.5 μM, H7 300 μM, BDM 20 mM, cytochalasin D 10 μM, calpain inhibitor III 10 μM; for αMβ2 macroclusters on PMN surface: proteins 1 μM, peptides 100 μM, anti-αM OKMI staining, four donors
Procedure, shortened: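 Human PMNs were exposed to ligands (proteins 1 μM, peptides 100 μM) for 4 h at 37°C, or to 1 μM Plg together with clustering inhibitors at the final concentrations used in apoptosis assays. Cells were fixed in 4% paraformaldehyde and stained with anti-αM mAb OKMI plus Alexa 488 goat anti-mouse IgG. They were cytospun, mounted and imaged by fluorescence microscopy (×40/0.7 NA); PMNs came from four donors.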

human PMNs = settings: for PMN early/late apoptosis (% annexin V+ cells), inhibitor + Fg: clustering inhibitor + Fg 1 μM; for PMN early/late apoptosis (% annexin V+ cells), inhibitor + Fg / PMN early/late apoptosis (% annexin V+ cells), inhibitor + P1 / PMN early/late apoptosis (% annexin V+ cells), inhibitor + P2-C / PMN early/late apoptosis (% annexin V+ cells), inhibitor + Plg: mean ± SEM, n = 5; for PMN early/late apoptosis (% annexin V+ cells), inhibitor + P1: clustering inhibitor + P1 100 μM; for PMN early/late apoptosis (% annexin V+ cells), inhibitor + P2-C: clustering inhibitor + P2-C 100 μM; for PMN early/late apoptosis (% annexin V+ cells), inhibitor + Plg: clustering inhibitor + Plg 1 μM
αMβ2 on PMN = experiment: Soluble Alexa 488-labeled ligand binding to PMN, FACS; design: species or system human; settings: clustering inhibitor, 1 h, 37 °C, mean ± SEM, n = 3
Procedure, shortened: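 Human PMNs were incubated for 1 h at 37°C in HBSS/Ca²⁺/Mg²⁺ with soluble Alexa 488-labelled Plg or Fg, with or without clustering inhibitors. After two buffer washes, bound ligand was read by FACS; mean ± SEM, n = 3.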

[1] = target: recombinant purified integrin αMβ2 (Homo sapiens, UniProt P05107+P11215); experiment: Solid-phase binding to purified αMβ2; settings: data not shown; test format not stated
Procedure, shortened: (§1)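 Purified recombinant αMβ2, αM or β2 (from HEK293 lines) was coated overnight at 4°C in TBS with 10 mM n-octyl-β-D-glucopyranoside and postcoated with 0.5% PVP for 1 h at 37°C. Biotinylated Plg or Ang(1–4) (0–10 μM) was bound for 2 h at 37°C in the same buffer plus 1 mM CaCl₂/MgCl₂. Binding was detected with alkaline phosphatase–avidin and pNPP at A405. Kd came from a one-site binding fit.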

PMN = settings: cited from earlier work; for effect on PMN apoptosis: ref [6]–[9]
[2] = target: recombinant purified β2 subunit (Homo sapiens, UniProt P05107); experiment: Solid-phase binding to purified β2 subunit; settings: for recognition by individual integrin subunits (in words): solid-phase binding, αM versus β2
Procedure, shortened: as §1

ERK1/2 [3] = experiment: ERK1/2 phosphorylation in transfected K562 cells, Western blot; assay type: cell-based, human; settings: 37 °C; for ERK1/2 activation, αM cells: K562 expressing αM, 30 min; for ERK1/2 activation, αMβ2 cells: K562 expressing αMβ2, 30 min; for ERK1/2 phosphorylation, mock and β2 cells: K562 mock or expressing β2, 30 min
Procedure, shortened: (§2)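 Transiently transfected K562 cells (αM, β2, αMβ2 or mock) were exposed to ligands for 30 min at 37°C and lysed in ice-cold buffer. Equal protein was run on SDS-PAGE and blotted with the PathScan Multiplex Western Cocktail I, then reprobed for total ERK1/2; blots shown are representative of three experiments.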

Bax [4] = experiment: Bax cleavage in K562 cell lysates, Western blot; assay type: cell-based, human; settings: K562 αMβ2 transfectants, 24 h, 37 °C; proteins 1 μM, peptides 100 μM
[5] = test system: mock-transfected K562 cells; experiment: Apoptosis of mock-transfected K562 cells, annexin V, FACS; assay type: cell-based, human; settings: 16 h, 37 °C; proteins 1 μM, peptides 100 μM; no ligand 81 ± 8; mean ± SEM, n = 5
caspase-3 [6] = experiment: Caspase-3 cleavage in K562 cell lysates, Western blot; assay type: cell-based, human; settings: K562 αMβ2 transfectants, 24 h, 37 °C; proteins 1 μM, peptides 100 μM
Bax [7] = experiment: Bax cleavage in PMN lysates, Western blot; assay type: cell-based, human; settings: PMN lysate, 16 h; proteins 1 μM, peptides 100 μM; six donors
Akt [8] = experiment: Akt phosphorylation in transfected K562 cells, Western blot; assay type: cell-based, human; settings: 37 °C; for Akt phosphorylation, αM, β2 and mock cells: K562 expressing αM or β2, or mock-transfected, 30 min; for Akt phosphorylation, αMβ2 cells: K562 expressing αMβ2, 30 min
Procedure, shortened: as §2

αMβ2 on K562 cells = experiment: Soluble ligand binding to K562 cells expressing αMβ2, FACS; design: species or system human; settings: 40 min, 37 °C
Procedure, shortened: (§3)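 Transiently transfected K562 cells were incubated with soluble Alexa 488-labelled Plg or Ang(1–4) for 40 min at 37°C in HBSS containing 1 mM CaCl₂ and 1 mM MgCl₂. Cells were washed twice and bound ligand was quantified by FACS; three independent experiments. For inhibition, cells were pretreated for 20 min at 37°C with function-blocking anti-αM or anti-β2 mAbs (20 μg/ml) or NIF (20 nM).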

caspase-3 [9] = experiment: Caspase-3 cleavage in PMN lysates, Western blot; assay type: cell-based, human; settings: PMN lysate, 16 h; proteins 1 μM, peptides 100 μM; six donors
caspase-8 [10] = experiment: Caspase-8 cleavage in PMN lysates, Western blot; assay type: cell-based, human; settings: PMN lysate, 16 h; proteins 1 μM, peptides 100 μM; six donors
caspase-8 [11] = experiment: Caspase-8 cleavage in K562 cell lysates, Western blot; assay type: cell-based, human; settings: K562 αMβ2 transfectants, 24 h, 37 °C; proteins 1 μM, peptides 100 μM
Akt [12] = experiment: Akt phosphorylation in PMNs, Western blot; assay type: cell-based, human; settings: PMN stimulated with 1 nM PMA, 30 min, 37 °C; proteins 1 μM, peptides 100 μM
Procedure, shortened: (§4)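 Human PMNs stimulated with 1 nM PMA were incubated with ligands for 30 min at 37°C in HBSS with 1 mM CaCl₂, 1 mM MgCl₂, 0.1% BSA, pH 7.4. Cells were lysed in ice-cold Tris/EDTA/detergent buffer with phosphatase and protease inhibitors. Equal protein was immunoblotted for phospho- and total Akt or ERK1/2, with actin. Inhibition arm: 20 min pretreatment at 37°C with 10 μM Akt inhibitor, 50 μM PD98059, 50 nM NIF, or F(ab′)₂ anti-αM or anti-MHC-1 (20 μg/ml), then 1 μM Plg.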

αM subunit on K562 cells = experiment: Soluble ligand binding to K562 cells expressing αM, FACS; design: species or system human; settings: 40 min, 37 °C
Procedure, shortened: as §3

β2 subunit on K562 cells = experiment: Soluble ligand binding to K562 cells expressing β2, FACS; design: species or system human; settings: 40 min, 37 °C
Procedure, shortened: as §3

ERK1/2 [13] = experiment: ERK1/2 phosphorylation in PMNs, Western blot; assay type: cell-based, human; settings: PMN stimulated with 1 nM PMA, 30 min, 37 °C; proteins 1 μM, peptides 100 μM
Procedure, shortened: as §4

Sequence of recombinant purified β2 subunit (P05107 23-769): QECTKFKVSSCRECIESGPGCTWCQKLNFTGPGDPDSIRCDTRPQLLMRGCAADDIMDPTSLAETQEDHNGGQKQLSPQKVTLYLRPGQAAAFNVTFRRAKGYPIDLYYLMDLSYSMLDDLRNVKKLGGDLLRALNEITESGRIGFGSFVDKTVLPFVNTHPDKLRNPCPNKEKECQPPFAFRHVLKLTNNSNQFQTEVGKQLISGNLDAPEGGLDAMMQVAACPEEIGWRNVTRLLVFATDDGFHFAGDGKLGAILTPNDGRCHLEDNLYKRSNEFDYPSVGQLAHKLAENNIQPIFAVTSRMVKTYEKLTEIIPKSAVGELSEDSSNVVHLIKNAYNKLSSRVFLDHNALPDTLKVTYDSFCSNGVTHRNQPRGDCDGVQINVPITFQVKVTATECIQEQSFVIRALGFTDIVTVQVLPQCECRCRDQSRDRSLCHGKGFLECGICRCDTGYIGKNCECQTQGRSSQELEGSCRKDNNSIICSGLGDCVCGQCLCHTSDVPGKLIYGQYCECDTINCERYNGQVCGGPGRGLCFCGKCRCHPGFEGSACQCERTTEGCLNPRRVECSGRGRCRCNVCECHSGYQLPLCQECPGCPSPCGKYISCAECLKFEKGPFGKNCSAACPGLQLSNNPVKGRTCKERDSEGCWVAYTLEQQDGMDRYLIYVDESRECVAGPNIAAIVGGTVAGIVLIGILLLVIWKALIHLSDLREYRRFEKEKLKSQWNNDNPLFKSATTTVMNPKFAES
Sequence of recombinant purified integrin αMβ2 (P05107 23-769, other chains not shown): as the sequence (P05107 23-769) above

## CC(=O)C(C)=NO [BDM, 2,3-butanedione 2-monoxime]
αMβ2
  effect on Plg-dependent αMβ2 clustering: blocked or significantly reduced
Human PMNs; 16 h, 37 °C
  PMN early/late apoptosis (% annexin V+ cells), inhibitor + Fg: 98.7 ± 24%
  PMN early/late apoptosis (% annexin V+ cells), inhibitor + P1: 85.4 ± 20%
  PMN early/late apoptosis (% annexin V+ cells), inhibitor + P2-C: 97.8 ± 22%
  PMN early/late apoptosis (% annexin V+ cells), inhibitor + Plg: 99.2 ± 24%
αMβ2 on PMN
  ligand binding, inhibitor, no ligand (background): 2.90 ± 0.5 MFI

## CC(C)[C@H](NC(=O)OCc1ccccc1)C(=O)N[C@H](C=O)Cc1ccccc1 [Calpain inhibitor III] (Cbz-Val-Phe-aldehyde)
αMβ2
  effect on Plg-dependent αMβ2 clustering: blocked or significantly reduced
Human PMNs; 16 h, 37 °C
  PMN early/late apoptosis (% annexin V+ cells), inhibitor + Fg: 88.9 ± 23%
  PMN early/late apoptosis (% annexin V+ cells), inhibitor + P1: 94.5 ± 22%
  PMN early/late apoptosis (% annexin V+ cells), inhibitor + P2-C: 74.7 ± 19%
  PMN early/late apoptosis (% annexin V+ cells), inhibitor + Plg: 97.1 ± 22%
αMβ2 on PMN
  ligand binding, inhibitor, no ligand (background): 3.4 ± 0.4 MFI

## C=C1[C@@H](C)[C@H]2[C@H](Cc3ccccc3)NC(=O)[C@]23[C@H](OC(C)=O)/C=C/[C@@](C)(O)C(=O)[C@@H](C)C/C=C/[C@H]3[C@@H]1O [Cytochalasin D, cytochalasin D]
αMβ2
  effect on Plg-dependent αMβ2 clustering: blocked or significantly reduced
Human PMNs; 16 h, 37 °C
  PMN early/late apoptosis (% annexin V+ cells), inhibitor + Fg: 55.5 ± 18%
  PMN early/late apoptosis (% annexin V+ cells), inhibitor + P1: 66.07 ± 15%
  PMN early/late apoptosis (% annexin V+ cells), inhibitor + P2-C: 77.4 ± 16%
  PMN early/late apoptosis (% annexin V+ cells), inhibitor + Plg: 66.6 ± 15%
αMβ2 on PMN
  ligand binding, inhibitor, no ligand (background): 2.3 ± 0.3 MFI

## CC1CNCCN1S(=O)(=O)c1cccc2cnccc12.Cl.Cl (stereo not drawn) [H7, 1-(5-isoquinolinylsulfonyl)-2-methylpiperazine dihydrochloride]
αMβ2
  effect on Plg-dependent αMβ2 clustering: blocked or significantly reduced
Human PMNs; 16 h, 37 °C
  PMN early/late apoptosis (% annexin V+ cells), inhibitor + Fg: 62.3 ± 16%
  PMN early/late apoptosis (% annexin V+ cells), inhibitor + P1: 60.1 ± 14%
  PMN early/late apoptosis (% annexin V+ cells), inhibitor + P2-C: 78.6 ± 17%
  PMN early/late apoptosis (% annexin V+ cells), inhibitor + Plg: 79.2 ± 18%
αMβ2 on PMN
  ligand binding, inhibitor, no ligand (background): 3.2 ± 0.6 MFI

## COc1cccc(-c2cc(=O)c3ccccc3o2)c1N [PD 98059]
Human PMNs; PMN with Plg, 16 h, 37 °C
  effect on Plg-dependent PMN survival (in words): reduced Plg-dependent PMN survival, but to a lesser extent than the Akt inhibitor

## NCCCCCC(=O)O [ε-aminocaproic acid]
Human PMNs
  effect on Plg-dependent PMN survival (in words): reduced

## Ang([1]–[3]): angiostatin fragment which lacks kringle 4; Calbiochem
[1]
  recognition by αMβ2: is recognized by this integrin

## GM-CSF: agent that promotes PMN responsiveness
PMN
  effect on PMN apoptosis: delay PMN apoptosis

## IL-8: agent that promotes PMN responsiveness
PMN
  effect on PMN apoptosis: delay PMN apoptosis

## KIIPFNRLTIG [P2-C]
[2]
  Kd: 0.05 µM
Human PMNs; 16 h, 100 μM
  PMN early/late apoptosis (% annexin V+ cells), no inhibitor: 20.1 ± 4%

## TNF-α
PMN
  effect on PMN death: promote PMN death

## angiostatin [Ang(1–4)]
[2]
  recognition by individual integrin subunits (in words): recognized only by the αM and not by the β2 subunit
ERK1/2 [3]
  ERK1/2 activation, αM cells: poorly induced
  ERK1/2 activation, αMβ2 cells: poorly induced
  ERK1/2 phosphorylation, mock and β2 cells: poorly induced
Bax [4]
  Bax cleavage product, αMβ2 cells: present
[5]
  K562 early/late apoptosis (% annexin V+ cells), mock: 78 ± 8%
caspase-3 [6]
  caspase-3 cleavage product, αMβ2 cells: present
Bax [7]
  22-kDa Bax fragment: detected
Akt [8]
  Akt phosphorylation, αM, β2 and mock cells: failed to induce Akt activation
  Akt phosphorylation, αMβ2 cells: failed to induce Akt activation
αMβ2
  αMβ2 macroclusters on PMN surface: did not support αMβ2 clustering
αMβ2 on K562 cells
  soluble ligand binding, αMβ2 cells (in words): bound both ligands
caspase-3 [9]
  18-kDa caspase-3 fragment: detected
caspase-8 [10]
  caspase-8 fragment: detected
caspase-8 [11]
  caspase-8 cleavage product, αMβ2 cells: present
Akt [12]
  Akt phosphorylation: negligible
αM subunit on K562 cells
  soluble ligand binding, αM cells (in words): bound both ligands
β2 subunit on K562 cells
  soluble ligand binding, β2 cells (in words): failed to bind soluble Ang([1]– [4])

## fibrinogen [Fg]
[2]
  recognition by individual integrin subunits (in words): engage both integrin subunits
ERK1/2 [3]
  ERK1/2 activation, αM cells: strongly induced
  ERK1/2 activation, αMβ2 cells: strongly induced
  ERK1/2 phosphorylation, mock and β2 cells: poorly induced
Bax [4]
  Bax cleavage product, αMβ2 cells: not detected
[5]
  K562 early/late apoptosis (% annexin V+ cells), mock: 72 ± 13%
caspase-3 [6]
  caspase-3 cleavage product, αMβ2 cells: not detected
Bax [7]
  22-kDa Bax fragment: absent
Akt [8]
  Akt phosphorylation, αM, β2 and mock cells: not in K562 cells expressing the individual αM or β2 subunits (Fig. 6A) or mock-transfected cells
  Akt phosphorylation, αMβ2 cells: robust Akt phosphorylation
αMβ2
  αMβ2 macroclusters on PMN surface: detected
PMN
  effect on PMN apoptosis: delay PMN apoptosis
αMβ2 on K562 cells
  soluble ligand binding, αMβ2 cells (in words): bound soluble Fg
caspase-3 [9]
  18-kDa caspase-3 fragment: absent
caspase-8 [10]
  caspase-8 fragment: absent
caspase-8 [11]
  caspase-8 cleavage product, αMβ2 cells: not detected
Akt [12]
  Akt phosphorylation: robust Akt phosphorylation
ERK1/2 [13]
  ERK1/2 activation: induced ERK1/2 activation
αM subunit on K562 cells
  soluble ligand binding, αM cells (in words): bound soluble Fg
β2 subunit on K562 cells
  soluble ligand binding, β2 cells (in words): bound soluble Fg

## methyl-β-cyclodextrin [MβCD]
Human PMNs; 16 h, 37 °C
  PMN early/late apoptosis (% annexin V+ cells), inhibitor + Fg: 59.3 ± 15%
  PMN early/late apoptosis (% annexin V+ cells), inhibitor + P1: 66.3 ± 18%
  PMN early/late apoptosis (% annexin V+ cells), inhibitor + P2-C: 75.6 ± 17%
  PMN early/late apoptosis (% annexin V+ cells), inhibitor + Plg: 75.0 ± 13%
αMβ2 on PMN
  ligand binding, inhibitor, no ligand (background): 3.09 ± 0.4 MFI

— article PMC2978023 (Journal of immunology (Baltimore, Md. : 1950), 2008)
